≈ marks a conversion by molar mass, not a printed value.
Legend:
[1] = Cytotoxicity against cat CRFK cells by MTS assay; type: cell-based, Felis catus; conditions: crfk
Method in brief: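 In uninfected CRFK cells, the 50% cytotoxic concentration was derived from cell viability measured by the colorimetric formazan-based MTS assay.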

[2] = system: Feline infectious peritonitis virus; test: Antiviral activity against Feline coronavirus FIPV infected in cat CRFK cells assessed as protection against virus-induced cytopathogenicity after 2 days by MTS assay; type: functional, cell-based; conditions: Alphacoronavirus 1, CRFK, 48 h
[3] = system: Respiratory syncytial virus; test: Antiviral activity against Respiratory syncytial virus infected in human HeLa cells assessed as protection against virus-induced cytopathogenicity after 2 days; type: functional, organism-based; conditions: 48 h
[4] = system: Mammalian orthoreovirus 1; test: Antiviral activity against Reovirus-1 infected in african green monkey Vero cells assessed as protection against virus-induced cytopathogenicity after 2 days; type: functional, organism-based; conditions: Mammalian orthoreovirus 1, Vero, 48 h
Coxsackievirus B4 [5] = test: Antiviral activity against Coxsackie virus B4 infected in human HeLa cells assessed as protection against virus-induced cytopathogenicity after 2 days; type: functional, organism-based; conditions: Enterovirus B, 48 h
Influenza A virus [6] = test: Antiviral activity against Influenza A virus H3N2 infected in MDCK cells assessed as protection against virus-induced cytopathogenicity at 100 ug/ml after 2 days; type: functional, organism-based
Method in brief: (§1)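 Infected MDCK cells were treated. […] N.A. means not active at the highest concentration tested or at a subtoxic concentration.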

[7] = Cytotoxicity against african green monkey Vero cells assessed as minimum concentration required to cause microscopically detectable alteration after 2 days; type: cell-based; conditions: chlorocebus sabaeus, read-out: Activity
Felid alphaherpesvirus 1 = test: Antiviral activity against Feline herpes virus infected in cat CRFK cells assessed as protection against virus-induced cytopathogenicity after 2 days by MTS assay; type: functional, organism-based; conditions: Felid alphaherpesvirus 1, CRFK, 48 h
[8] = Cytotoxicity against MDCK cells assessed as minimum concentration required to cause microscopically detectable alteration after 2 days; type: cell-based, Canis lupus familiaris; conditions: dog, read-out: Activity
Influenza A virus [9] = test: Antiviral activity against influenza A virus H1N1 infected in MDCK cells assessed as protection against virus-induced cytopathogenicity at 100 ug/ml after 2 days; type: functional, organism-based; method in brief: as §1
Influenza A virus [10] = test: Antiviral activity against Influenza A virus H3N2 infected in MDCK cells assessed as cell viability at 100 ug/ml after 2 days by MTS assay; type: functional, organism-based
Punta Toro virus = test: Antiviral activity against Punta Toro virus infected in african green monkey Vero cells assessed as protection against virus-induced cytopathogenicity after 2 days; type: functional, organism-based; conditions: 48 h
[11] = Cytotoxicity against human HEL cells assessed as minimum concentration required to cause microscopically detectable alteration after 2 days; type: cell-based; conditions: read-out: Activity
Human alphaherpesvirus 1 [12] = test: Antiviral activity against acyclovir-resistant TK deficient Herpes simplex virus-1 KOS infected in human HEL cells assessed as protection against virus-induced cytopathogenicity after 2 days; type: functional, organism-based; conditions: Human alphaherpesvirus 1, KOS, 48 h
[13] = system: Vesicular stomatitis virus; test: Antiviral activity against Vesicular stomatitis virus infected in human HeLa cells assessed as protection against virus-induced cytopathogenicity after 2 days; type: functional, organism-based; conditions: 48 h
Coxsackievirus B4 [14] = test: Antiviral activity against Coxsackie virus B4 infected in african green monkey Vero cells assessed as protection against virus-induced cytopathogenicity after 2 days; type: functional, organism-based; conditions: Enterovirus B, 48 h
Human alphaherpesvirus 2 = test: Antiviral activity against Herpes simplex virus-2 G infected in human HEL cells assessed as protection against virus-induced cytopathogenicity after 2 days; type: functional, organism-based; conditions: Human alphaherpesvirus 2, strain G, 48 h
Influenza A virus [15] = test: Antiviral activity against influenza A virus H1N1 infected in MDCK cells assessed as cell viability at 100 ug/ml after 2 days by MTS assay; type: functional, organism-based
Influenza B virus [16] = test: Antiviral activity against influenza B virus infected in MDCK cells assessed as protection against virus-induced cytopathogenicity at 100 ug/ml after 2 days; type: functional, organism-based; method in brief: as §1
Sindbis virus = test: Antiviral activity against Sindbis virus infected in african green monkey Vero cells assessed as protection against virus-induced cytopathogenicity after 2 days; type: functional, organism-based; conditions: 48 h
Human alphaherpesvirus 1 [17] = test: Antiviral activity against Herpes simplex virus-1 KOS infected in human HEL cells assessed as protection against virus-induced cytopathogenicity after 2 days; type: functional, organism-based; conditions: Human alphaherpesvirus 1, KOS, 48 h
Influenza B virus [18] = test: Antiviral activity against influenza B virus infected in MDCK cells assessed as cell viability at 100 ug/ml after 2 days by MTS assay; type: functional, organism-based
Human respirovirus 3 = test: Antiviral activity against Para influenza-3 virus infected in african green monkey Vero cells assessed as protection against virus-induced cytopathogenicity after 2 days; type: functional, organism-based; conditions: Human respirovirus 3, Vero, 48 h
[19] = system: Vesicular stomatitis virus; test: Antiviral activity against Vesicular stomatitis virus infected in human HEL cells assessed as protection against virus-induced cytopathogenicity after 2 days; type: functional, organism-based; conditions: 48 h
MDCK = test: Cytotoxicity against MDCK cells by MTS assay; type: cell-based, Canis lupus familiaris; conditions: dog, mdck
Method in brief: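 In Madin Darby canine kidney cells, the 50% cytotoxic concentration was derived from cell viability measured by the colorimetric formazan-based MTS assay.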

[20] = Cytotoxicity against human HeLa cells assessed as minimum concentration required to cause microscopically detectable alteration after 2 days; type: cell-based; conditions: read-out: Activity

O=c1c2ccccc2nc(-c2ccccc2)n1/N=C/c1cccc([N+](=O)[O-])c1
CC50 [1]: 13.8 µg/mL (≈ 37.3 µM)
EC50 [2]: > 4 µg/mL
EC50 [3]: > 4 µg/mL
EC50 [4]: > 4 µg/mL
EC50 (Coxsackievirus B4 [5]): > 4 µg/mL
EC50 (Influenza A virus [6]): Not Active
MCC at 48 h [7]: 20 µg/mL
EC50 (Felid alphaherpesvirus 1): > 4 µg/mL
MCC at 48 h [8]: 20 µg/mL
EC50 (Influenza A virus [9]): Not Active
EC50 (Influenza A virus [10]): Not Active
EC50 (Punta Toro virus): > 4 µg/mL
MCC at 48 h [11]: ≥ 20 µg/mL
EC50 (Human alphaherpesvirus 1 [12]): > 20 µg/mL
EC50 [13]: > 4 µg/mL
EC50 (Coxsackievirus B4 [14]): > 4 µg/mL
EC50 (Human alphaherpesvirus 2): > 20 µg/mL
EC50 (Influenza A virus [15]): Not Active
EC50 (Influenza B virus [16]): Not Active
EC50 (Sindbis virus): > 4 µg/mL
EC50 (Human alphaherpesvirus 1 [17]): > 20 µg/mL
EC50 (Influenza B virus [18]): Not Active
EC50 (Human respirovirus 3): > 4 µg/mL
EC50 [19]: > 20 µg/mL
CC50 (MDCK): > 100 µg/mL
MCC at 48 h [20]: 20 µg/mL

C/C(=N\n1c(-c2ccccc2)nc2ccccc2c1=O)c1ccc(O)cc1
CC50 [1]: > 100 µg/mL
EC50 [2]: > 100 µg/mL
EC50 [3]: > 100 µg/mL
EC50 [4]: > 100 µg/mL
EC50 (Coxsackievirus B4 [5]): > 100 µg/mL
EC50 (Influenza A virus [6]): Not Active
MCC at 48 h [7]: 100 µg/mL
EC50 (Felid alphaherpesvirus 1): > 100 µg/mL
MCC at 48 h [8]: > 100 µg/mL
EC50 (Influenza A virus [9]): Not Active
EC50 (Influenza A virus [10]): Not Active
EC50 (Punta Toro virus): > 100 µg/mL
MCC at 48 h [11]: > 100 µg/mL
EC50 (Human alphaherpesvirus 1 [12]): > 100 µg/mL
EC50 [13]: > 100 µg/mL
EC50 (Coxsackievirus B4 [14]): > 100 µg/mL
EC50 (Human alphaherpesvirus 2): > 100 µg/mL
EC50 (Influenza A virus [15]): Not Active
EC50 (Influenza B virus [16]): Not Active
EC50 (Sindbis virus): > 100 µg/mL
EC50 (Human alphaherpesvirus 1 [17]): > 100 µg/mL
EC50 (Influenza B virus [18]): Not Active
EC50 (Human respirovirus 3): > 100 µg/mL
EC50 [19]: > 100 µg/mL
CC50 (MDCK): > 100 µg/mL
MCC at 48 h [20]: > 100 µg/mL

COc1ccccc1/C=N/n1c(-c2ccccc2)nc2ccccc2c1=O
CC50 [1]: 14.4 µg/mL (≈ 40.5 µM)
EC50 [2]: > 4 µg/mL
EC50 [3]: > 4 µg/mL
EC50 [4]: > 20 µg/mL
EC50 (Coxsackievirus B4 [5]): > 4 µg/mL
EC50 (Influenza A virus [6]): Not Active
MCC at 48 h [7]: 100 µg/mL
EC50 (Felid alphaherpesvirus 1): > 4 µg/mL
MCC at 48 h [8]: 20 µg/mL
EC50 (Influenza A virus [9]): Not Active
EC50 (Influenza A virus [10]): Not Active
EC50 (Punta Toro virus): > 20 µg/mL
MCC at 48 h [11]: 100 µg/mL
EC50 (Human alphaherpesvirus 1 [12]): > 20 µg/mL
EC50 [13]: > 4 µg/mL
EC50 (Coxsackievirus B4 [14]): > 20 µg/mL
EC50 (Human alphaherpesvirus 2): > 20 µg/mL
EC50 (Influenza A virus [15]): Not Active
EC50 (Influenza B virus [16]): Not Active
EC50 (Sindbis virus): > 20 µg/mL
EC50 (Human alphaherpesvirus 1 [17]): > 20 µg/mL
EC50 (Influenza B virus [18]): Not Active
EC50 (Human respirovirus 3): > 20 µg/mL
EC50 [19]: > 20 µg/mL
CC50 (MDCK): 12.4 µg/mL (≈ 34.9 µM)
MCC at 48 h [20]: 20 µg/mL

O=c1c2ccccc2nc(-c2ccccc2)n1/N=C/c1ccc(Cl)cc1
CC50 [1]: 42.2 µg/mL (≈ 117 µM)
EC50 [2]: > 20 µg/mL
EC50 [3]: > 4 µg/mL
EC50 [4]: > 4 µg/mL
EC50 (Coxsackievirus B4 [5]): > 4 µg/mL
EC50 (Influenza A virus [6]): Not Active
MCC at 48 h [7]: 20 µg/mL
EC50 (Felid alphaherpesvirus 1): > 20 µg/mL
MCC at 48 h [8]: 20 µg/mL
EC50 (Influenza A virus [9]): Not Active
EC50 (Influenza A virus [10]): Not Active
EC50 (Punta Toro virus): > 4 µg/mL
MCC at 48 h [11]: 100 µg/mL
EC50 (Human alphaherpesvirus 1 [12]): > 20 µg/mL
EC50 [13]: > 4 µg/mL
EC50 (Coxsackievirus B4 [14]): > 4 µg/mL
EC50 (Human alphaherpesvirus 2): > 20 µg/mL
EC50 (Influenza A virus [15]): Not Active
EC50 (Influenza B virus [16]): Not Active
EC50 (Sindbis virus): > 4 µg/mL
EC50 (Human alphaherpesvirus 1 [17]): > 20 µg/mL
EC50 (Influenza B virus [18]): Not Active
EC50 (Human respirovirus 3): > 4 µg/mL
EC50 [19]: > 20 µg/mL
CC50 (MDCK): 76.4 µg/mL (≈ 212 µM)
MCC at 48 h [20]: 20 µg/mL

C/C(=N\n1c(-c2ccccc2)nc2ccccc2c1=O)c1ccccc1
CC50 [1]: 2.6 µg/mL (≈ 7.66 µM)
EC50 [2]: > 0.8 µg/mL
EC50 [3]: > 100 µg/mL
EC50 [4]: > 20 µg/mL
EC50 (Coxsackievirus B4 [5]): > 100 µg/mL
EC50 (Influenza A virus [6]): Not Active
MCC at 48 h [7]: 100 µg/mL
EC50 (Felid alphaherpesvirus 1): > 0.8 µg/mL
MCC at 48 h [8]: 100 µg/mL
EC50 (Influenza A virus [9]): Not Active
EC50 (Influenza A virus [10]): Not Active
EC50 (Punta Toro virus): > 20 µg/mL
MCC at 48 h [11]: > 100 µg/mL
EC50 (Human alphaherpesvirus 1 [12]): > 100 µg/mL
EC50 [13]: > 100 µg/mL
EC50 (Coxsackievirus B4 [14]): > 20 µg/mL
EC50 (Human alphaherpesvirus 2): > 100 µg/mL
EC50 (Influenza A virus [15]): Not Active
EC50 (Influenza B virus [16]): Not Active
EC50 (Sindbis virus): > 20 µg/mL
EC50 (Human alphaherpesvirus 1 [17]): > 100 µg/mL
EC50 (Influenza B virus [18]): Not Active
EC50 (Human respirovirus 3): > 20 µg/mL
EC50 [19]: > 100 µg/mL
CC50 (MDCK): > 100 µg/mL
MCC at 48 h [20]: > 100 µg/mL

COc1ccc(/C=N/n2c(-c3ccccc3)nc3ccccc3c2=O)cc1O
CC50 [1]: 42.7 µg/mL (≈ 115 µM)
EC50 [2]: > 20 µg/mL
EC50 [3]: > 4 µg/mL
EC50 [4]: > 20 µg/mL
EC50 (Coxsackievirus B4 [5]): > 4 µg/mL
EC50 (Influenza A virus [6]): Not Active
MCC at 48 h [7]: 100 µg/mL
EC50 (Felid alphaherpesvirus 1): > 20 µg/mL
MCC at 48 h [8]: 20 µg/mL
EC50 (Influenza A virus [9]): Not Active
EC50 (Influenza A virus [10]): Not Active
EC50 (Punta Toro virus): > 20 µg/mL
MCC at 48 h [11]: 100 µg/mL
EC50 (Human alphaherpesvirus 1 [12]): > 20 µg/mL
EC50 [13]: > 4 µg/mL
EC50 (Coxsackievirus B4 [14]): > 20 µg/mL
EC50 (Human alphaherpesvirus 2): > 20 µg/mL
EC50 (Influenza A virus [15]): Not Active
EC50 (Influenza B virus [16]): Not Active
EC50 (Sindbis virus): > 20 µg/mL
EC50 (Human alphaherpesvirus 1 [17]): > 20 µg/mL
EC50 (Influenza B virus [18]): Not Active
EC50 (Human respirovirus 3): > 20 µg/mL
EC50 [19]: > 20 µg/mL
CC50 (MDCK): 47.4 µg/mL (≈ 128 µM)
MCC at 48 h [20]: 20 µg/mL
